ChEMBL document CHEMBL4513216, “Probing the Open Global Health Chemical Diversity Library for Multistage-Active Starting Points for Next-Generation Antimalarials” (ACS Infect Dis, 2020)

Experiment: Toxicity liver stage against HepG2, at 10uM
Format: cell-based
Parameters: test concentration 10 uM, cell line HepG2-A16-CD81EGFP
Settings: human, HepG2-A16-CD81EGFP cells; read-out: INHIBITION
Method in brief: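 Uninfected HepG2-A16-CD81EGFP cells, 3 × 10^3 per well, 1536-well, plated on prespotted compound at 10 μM final, parasite-free screening media added to match infected plates; puromycin 10 μM positive, DMSO 0.5% negative; run in parallel with 48 h PbLuc assay at 37 °C, 5% CO2; viability by CellTiter-Glo luminescence, normalized to controls.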

Row | Structure (SMILES) | cytotoxicity at 10 µM
1 | Cn1ncc2c1CCCN(C(=O)C1CCC1)C2 | -3.15%
2 | COc1ccc(-c2nnc([C@H]3CCN(CC(C)(C)C)C3)o2)cc1 | -3.43%
3 | COc1ccc2c(c1)nc1n2[C@@H](CN(C2CCC2)C2CCC2)COC1 | 5.96%
4 | CC(C)(C)C(=O)CN1Cc2ccccc2NCCC1=O | -3.19%
5 | CC1CC(=O)c2cc(C(=O)N3CCc4ccccc4C3)c(=O)[nH]c2C1 (stereo unspecified) | -4.65%
6 | O=S(=O)(NCC1(O)CCOc2ccccc21)c1ccccc1F (stereo unspecified) | 7.22%
7 | Cc1nccn1-c1ccc(=O)n(CCNC(=O)c2ccncc2)n1 | -3.18%
8 | Cn1c(C(F)(F)F)nn(CCNC(=O)c2ccccn2)c1=O | -1.4%
9 | CC(=O)N1CC[C@@H](N2CCN(C)CC2)[C@@H]1Cc1ccccc1 | 9.04%
10 | CCC(C)Nc1ccc2c(c1)C1(CCOCC1)C(=O)N2c1ccccc1 (stereo unspecified) | 8.7%
11 | CC(C)C(=O)N1CCCC2(CCCN2Cc2cccnc2)C1 (stereo unspecified) | 5.22%
12 | CS(=O)(=O)N1CCCC12CCCN(C(=O)c1ccncc1)C2 (stereo unspecified) | -159%
13 | CO[C@@H]1CCN(S(=O)(=O)c2cn(C)cn2)[C@H]1Cc1ccccc1 | 7.13%
14 | Cc1ccc(S(=O)(=O)NC2=NCN(CCc3cccs3)CN2)cc1 | 4.77%
15 | COc1ccccc1NC(=O)CSC1CCc2ccccc2NC1=O (stereo unspecified) | 20%
16 | Fc1cccc(Cl)c1CNCc1ccccn1 | -2.25%
17 | CC(C)NC(=O)COc1ccc(-c2nc(C(C)C)no2)cc1 | 5.67%
18 | COc1cccc(OCCNS(=O)(=O)Cc2ccccc2)c1 | -15.7%
19 | CSc1ncnc(NCc2cccs2)c1C#N | -0.277%
20 | Cc1cc(C(=O)N2CCN(c3ncc4c(n3)CCOC4)CC2)sc1C | 0.794%
21 | Cc1onc(-c2ccncc2)c1C(=O)NC1CCCOC1 (stereo unspecified) | 4.51%
22 | CN1CCC(c2nnc3n2CCN(S(=O)(=O)c2ccccc2Cl)C3)CC1 | 2.58%
23 | NC(=O)c1cnn2c(C3CCCN(C4CCOCC4)C3)ccnc12 (stereo unspecified) | 4.34%

Row | Structure (SMILES) | cytotoxicity at 10 µM
24 | Cc1cc2c(c(=O)n1CCC(=O)O)C=CC(C)(C)O2 | 10.8%
25 | CC(Cn1cc(Cl)cn1)C(=O)Nc1ccc(CN2CCCCCC2)cc1 (stereo unspecified) | 8.66%
26 | Cc1nc(C2CCN2c2ncccn2)cc(N(C)C)n1 (stereo unspecified) | -4.8%
27 | O=C(O)c1ccc(=O)n(CC(c2ccc(Cl)cc2)N2CCCCCC2)c1 (stereo unspecified) | 1.12%
28 | Cc1cc(C(F)(F)F)n2nc(C3CCN(S(=O)(=O)N(C)C)CC3)cc2n1 | -2.88%
29 | Oc1cc(C2CCCCN2Cc2ccsc2)nc(-c2ccncc2)n1 (stereo unspecified) | 9.89%
30 | CCc1cc(C(=O)N[C@@H]2CC[C@@H](N3CCOCC3)[C@@H]2O)no1 | 37.5%
31 | COc1ccc(C(C)NCc2ccsc2)cc1Cn1cccn1 (stereo unspecified) | 7.86%
32 | COCCN(Cc1ccccn1)C(=O)CC1OCCc2ccccc21 (stereo unspecified) | -42.5%
33 | CNC(=O)c1cccc(CCNC2CCSc3ccccc32)c1 (stereo unspecified) | 3.42%
34 | CC(C)(CNC(=O)C1(c2ccccc2)CCOCC1)C(=O)O | 1.25%
35 | COc1cc(Cl)c(CN2CCC(C(N)=O)C2)cc1Cl (stereo unspecified) | -2.4%
36 | Cc1ccc(OCc2cccc(C(=O)N(C)C(C)CC#N)c2)cn1 (stereo unspecified) | 6.36%
37 | O=C(NCCc1nncn1C1CC1)C1SCCc2sccc21 (stereo unspecified) | -1.6%
38 | Cc1nc(NS(=O)(=O)c2ccc(F)c(Br)c2)no1 | 6.04%
39 | CCC(C(=O)NCCc1coc(-c2ccc(C)cc2)n1)N(C)C (stereo unspecified) | -1.13%
40 | O=C(OCC1CCCN(C(=O)c2ccccc2)C1)c1cscn1 (stereo unspecified) | -9.92%
41 | Cc1cn2c(CN(C)C(=O)c3ncoc3C)c(C)nc2s1 | -3.28%
42 | CN(C)C(=O)CCNC(=O)c1cnc(-c2ccccc2)nc1 | 4.87%
43 | O=C(c1cccc(NCCOc2ccc(F)cc2)c1)N1CCOCC1 | 7.43%
44 | CC(C)(NC(=O)CCc1ccco1)c1ccc2c(c1)OCCO2 | 1.44%
45 | CC(CN1CCOCC1)NC(=O)NCc1cccs1 (stereo unspecified) | -15.9%
46 | N#CCSCCCN1CCN(C(=O)c2cccc(Cl)c2)CC1 | -161%

Row | Structure (SMILES) | cytotoxicity at 10 µM
47 | CC(=O)NCCNC(=O)c1ccc(C)c(-n2cccc2)c1 | -2.04%
48 | CC(c1nc(C2CC2)no1)N1CCN(CC(=O)N2CCOCC2)CC1 (stereo unspecified) | 6.75%
49 | O=C(CN1CCOC(Cn2cccn2)C1)Nc1cccnc1 (stereo unspecified) | 10.7%
50 | Cc1noc(CNC(=O)N2CCN(c3nc(C)c(C)s3)CC2)n1 | -19.5%
51 | Cc1cc(C)c(CNC(=O)NC2COc3ccccc3C2)c(=O)[nH]1 (stereo unspecified) | -13.8%
52 | CCCc1nn(C2CCN(C(C)C)C2=O)c(=O)o1 (stereo unspecified) | -3.59%
53 | Cn1c(CCCNc2nccnc2C#N)nc2ccccc21 | -8.98%
54 | O=C(Nc1ccn(Cc2cccc3cccnc23)n1)C1COCCO1 (stereo unspecified) | 5.18%
55 | Cc1nc2scc(C)n2c1CNc1ccc(C(=O)O)cc1 | 7.05%
56 | Cc1cc(F)c2c(c1)CCCN2C(=O)c1cncc(Br)c1 | 1.25%
57 | CCN(CC)C(=O)c1cccc(Cn2nc(C)cc2C)c1 | -5.93%
58 | CN(CC(=O)NCC(C)(C)c1ccc2c(c1)OCO2)c1cnccn1 | -7.5%
59 | CCOC(=O)C1CCN(CCCc2nnnn2-c2ccccc2)CC1 | 0.462%
60 | Cc1ccc(CNC(=O)NCc2ccco2)s1 | 3.47%
61 | CC(C)Oc1cccc(CC(=O)N(CC(N)=O)C2CCCC2)c1 | -2.09%
62 | COc1cc(N2C[C@H](OCc3cccnc3)[C@H]3OCCC[C@H]32)ncn1 | 4.13%
63 | CC1(C)OC(=O)N(CCCOc2ccc(F)cc2)C1=O | 0.17%
64 | CCN(CC)C(=O)Cn1cc(C(=O)NCCc2scnc2C)nn1 | -4.47%
65 | O=C(Cc1ccccn1)N1CCCC(c2nccn2CC2CCC2)C1 (stereo unspecified) | -2.11%
66 | CCc1cc(N(C)Cc2ccncn2)n2nccc2n1 | 3.61%
67 | CN(Cc1n[nH]c2c1CCCC2)c1nc2c(c(=O)[nH]1)CCNCC2 | -20.1%
68 | CN(C)CCO[C@H]1C[C@@H](O)C12CCN(c1ncccc1Cl)CC2 | 5.37%
69 | O=C1NCCCc2[nH]c(C3CCN(C(=O)C4CC4)CC3)nc21 | -3.46%

Row | Structure (SMILES) | cytotoxicity at 10 µM
70 | CN(CCc1cn[nH]c1)Cc1nc(Cc2cccc(C(F)(F)F)c2)no1 | 0.361%
71 | O=C(c1ccncc1)N1CCC(Oc2cccc(C(F)(F)F)c2)CC1 | 14.1%
72 | COC(=O)c1cc(NC(=O)NCC2CCS(=O)(=O)C2)ccc1Cl (stereo unspecified) | 2.57%
73 | COCCN(C)C[C@@H]1CN(C(=O)c2cccc(Cl)c2)C[C@@H]1CO | -16.7%
74 | CSc1cccc(CN(C)C(=O)CN2CCN(c3ncccn3)CC2)c1 | 4.64%
75 | CC(C)CC(O)C1CCN(Cc2ccc(N(C)C)nc2)CC1 (stereo unspecified) | 1.75%
76 | COc1cc(F)c(C(=O)N2C[C@@H](CN(C)CCO)[C@@H](CO)C2)c(F)c1 | -1.53%
77 | CCCOc1ccc(C(=O)N[C@@H]2CCNC[C@H]2O)cc1Cl | -10.4%
78 | Cc1noc(C)c1CN1CCC(c2nnc(Cn3cccn3)n2C)CC1 | 3.82%
79 | COCc1nnc(C(=O)N2CC(N3CCCCC3)C2)o1 | -3.57%
80 | COCC[C@]1(O)CCN(Cc2nc(C)cs2)C[C@H]1C | 10.5%
81 | Cc1ccnn1CC(=O)N1CCN(C2CCc3ccccc3C2)CC1 (stereo unspecified) | -131%
82 | Cc1ccc2c(c1)c(CNC(=O)C1CCCN(CC(N)=O)C1)nn2C (stereo unspecified) | -17.9%
83 | O=S1(=O)CCC(n2cc(C3=CCN(CCn4cccc4)CC3)cn2)C1 (stereo unspecified) | -8.5%
84 | CC(C)COc1ccccc1CN(C)C(=O)c1cc(=O)[nH]c(=O)[nH]1 | 2.05%
85 | Cc1nc[nH]c1CN1CCn2nc(CN3CC[C@H](F)C3)cc2C1 | 5.01%
86 | Cc1noc(-c2ccnc(N3CCN(C4CCOCC4)CC3)c2)n1 | 1.83%
87 | CN(Cc1ccccc1CN1CCCC1)C(=O)c1c[nH]c(=O)[nH]1 | -3.99%
88 | CCc1nc(CN2CCCN(C(=O)c3cnc(C)cn3)CC2)cs1 | -4.81%
89 | c1nc(N2CCCC2Cn2cncn2)c2sccc2n1 (stereo unspecified) | -9.19%
90 | CN(Cc1ccccc1)CC(O)Cn1cnc2sccc2c1=O (stereo unspecified) | -6.54%
91 | CNC(=O)NCc1nn(-c2ccccc2)c2c1CCC2 | -10.8%
92 | COCCc1noc(CN2CCCCC2Cn2cncn2)n1 (stereo unspecified) | -1.9%

Row | Structure (SMILES) | cytotoxicity at 10 µM
93 | Cc1nc(CN2CCCC2c2c(C)nn(C)c2Cl)no1 (stereo unspecified) | 1.85%
94 | COCc1nc(C(=O)NS(=O)(=O)c2ccc(C)s2)cs1 | -4.61%
95 | N#CC1(C(=O)NCCCNc2ccc(C(F)(F)F)cn2)CCCC1 | -6.36%
96 | Cc1nnc2n1CCN(Cc1ncc(-c3ccc(Cl)cc3)o1)C2 | -17.7%
97 | Clc1snnc1CN1CCCCC1Cn1cncn1 (stereo unspecified) | -0.575%
98 | CCCN1C(=O)CC2(CCCNC2)C1=O (stereo unspecified) | 4.1%
99 | COc1cccc(Cn2c(C3CCNCC3)cc3cccnc32)c1 | 0.115%
100 | Cc1cc(C)c2[nH]c(C)c(CC(=O)N(C)CCN(C)C)c2c1 | 2.49%
101 | COCCN1C(=O)CCC12CCC(NCc1nccs1)CC2 (stereo unspecified) | 7.01%
102 | CN(C)C(=O)[C@@H]1CCO[C@@H]2CCN(Cc3ccc4c(c3)OCO4)C[C@@H]21 | -3.76%
103 | O=C(C1CC1)N1CCC[C@]2(C[C@@H](OCc3ccncc3)CO2)C1 | 6.46%
104 | Cn1cccc1C(=O)N1CCN(Cc2cccnc2)c2ncccc2C1 | 10.9%
105 | O=S(=O)(NCC1OCCc2cn(Cc3ccccn3)nc21)C1CC1 (stereo unspecified) | -143%
106 | CS(=O)(=O)N1CCC2(CC1)CC(Oc1ccccn1)CO2 (stereo unspecified) | -150%
107 | CNC(=O)[C@H]1C[C@H]2OCC[C@H]2N(CC2CC2)C1 | 4.17%
108 | Cc1nc(CN2CCO[C@H]3[C@H](OCC(=O)N(C)C)CC[C@@H]32)cs1 | 0.129%
109 | CN(Cc1cccnc1)C1COC2(CCN(Cc3nccs3)CC2)C1 (stereo unspecified) | 6.37%
110 | CO[C@@H]1CN(Cc2scnc2C)[C@@H]2CCCO[C@@H]21 | -6.34%
111 | CN(Cc1cncnc1)[C@@H]1CN(Cc2ccco2)C[C@@H]2CCCO[C@@H]21 | -1.6%
